Experimental data: ChEMBL document CHEMBL1142928, “Substitution at the 8-position of 3''-deoxy-cyclic ADP-carbocyclic-ribose, a highly potent Ca2+-mobilizing agent, provides partial agonists” (Bioorg Med Chem, 2007)
Calls of active or inactive are those of the source. The rule behind the calls is not given here.

Tests used:
Type in all cases: functional
Echinoidea [1] = assay: Calcium-mobilizing activity in Sea urchin egg homogenate
Outline: (§1)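 Homogenate of Hemicentrotus pulcherrimus sea urchin eggs. Ca2+ release was monitored fluorometrically with fura-2 as the F340/F380 ratio over a range of analogue concentrations. Each response was expressed as the percent change in ratio relative to the response to the maximal cADPcR concentration. EC50 values were taken from dose–response curves.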

Echinoidea [2] = assay: Calcium-mobilizing activity in Sea urchin egg homogenate relative to cADPcR; outline: as §1
Echinoidea [3] = assay: Inhibition of cADPcR-induced calcium release in Sea urchin egg homogenate
Outline: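 Hemicentrotus pulcherrimus egg homogenate was read by fura-2 fluorescence ratio (F340/F380). Homogenate was exposed to graded analogue concentrations, then challenged with the maximal concentration of cADPcR. IC50 values were derived from dose-dependent desensitization (cross-desensitization) of the cADPcR-induced Ca2+ release.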

Nc1c2nc(Cl)n3c2nc[n+]1[C@@H]1C[C@H](COP(=O)([O-])OP(=O)(O)OC[C@H]2O[C@@H]3[C@H](O)[C@@H]2O)C[C@H]1O
EC50 (Echinoidea [1]): 190 nM
Activity (Echinoidea [2]): 21%
IC50 (Echinoidea [3]): 410 nM

Nc1nc2c(N)[n+]3cnc2n1[C@@H]1O[C@H](COP(=O)([O-])OP(=O)(O)OC[C@H]2C[C@@H]3[C@H](O)[C@@H]2O)[C@@H](O)[C@H]1O
EC50 (Echinoidea [1]): 89 nM
Activity (Echinoidea [2]): 33%
IC50 (Echinoidea [3]): 96 nM

[N-]=[N+]=Nc1nc2c(N)[n+]3cnc2n1[C@@H]1O[C@H](COP(=O)(O)OP(=O)([O-])OC[C@H]2C[C@@H]3[C@H](O)[C@@H]2O)[C@@H](O)[C@H]1O
IC50 (Echinoidea [3]): 4200 nM

Nc1nc2c(N)[n+]3cnc2n1[C@@H]1O[C@H](COP(=O)(O)OP(=O)([O-])OC[C@@H]2C[C@@H](O)[C@H]3C2)[C@@H](O)[C@H]1O
EC50 (Echinoidea [1]): 17 nM
Activity (Echinoidea [2]): 14%
IC50 (Echinoidea [3]): 44 nM

Nc1c2ncn3c2nc[n+]1[C@@H]1C[C@H](COP(=O)([O-])OP(=O)(O)OC[C@H]2O[C@@H]3[C@H](O)[C@@H]2O)[C@@H](O)[C@H]1O
EC50 (Echinoidea [1]): 79 nM

Nc1c2ncn3c2nc[n+]1[C@@H]1C[C@H](COP(=O)([O-])OP(=O)(O)OC[C@H]2O[C@@H]3[C@H](O)[C@@H]2O)C[C@H]1O
EC50 (Echinoidea [1]): 17 nM
Activity (Echinoidea [2]): 100%

CCCNc1nc2c(N)[n+]3cnc2n1[C@@H]1O[C@H](COP(=O)(O)OP(=O)([O-])OC[C@@H]2C[C@@H](O)[C@H]3C2)[C@@H](O)[C@H]1O
Activity (Echinoidea [1]): inactive

[N-]=[N+]=Nc1nc2c(N)[n+]3cnc2n1[C@@H]1O[C@H](COP(=O)(O)OP(=O)([O-])OC[C@@H]2C[C@@H](O)[C@H]3C2)[C@@H](O)[C@H]1O
EC50 (Echinoidea [1]): 490 nM
Activity (Echinoidea [2]): 16%
IC50 (Echinoidea [3]): 1100 nM

Nc1c2nc(Cl)n3c2nc[n+]1[C@@H]1C[C@H](COP(=O)(O)OP(=O)([O-])OC[C@H]2O[C@@H]3[C@H](O)[C@@H]2O)[C@@H](O)[C@H]1O
IC50 (Echinoidea [3]): 3000 nM
